Assay [1] deals with Cryptococcus neoformans. The assay can be described thus: Antifungal activity against flucytosine-resistant Cryptococcus neoformans 18476 by Etest method in presence of flucytosine. The format is functional.
For assay [2], the system named is Cryptococcus neoformans. Briefly: Antifungal activity against flucytosine-resistant Cryptococcus neoformans 280 by Etest method in presence of flucytosine. The format is functional.
The subject of assay [3] is Cryptococcus neoformans. The assay can be described thus: Antifungal activity against flucytosine-resistant Cryptococcus neoformans 285 by Etest method in presence of flucytosine. The format is functional.
For assay [4], the system named is Cryptococcus neoformans. Briefly: Antifungal activity against flucytosine-resistant Cryptococcus neoformans 533 by Etest method in presence of flucytosine. The format is functional.
The subject of assay [5] is Cryptococcus neoformans. Briefly: Antifungal activity against flucytosine-resistant Cryptococcus neoformans 18476 by checkerboard method. The format is functional.
Assay [6] has as its system Cryptococcus neoformans. Briefly: Antifungal activity against flucytosine-resistant Cryptococcus neoformans 550 at 0.19 ug/ml after 72 hrs by time-kill method. The format is functional.
For assay [7], the system named is Cryptococcus neoformans. Briefly: Antifungal activity against flucytosine-resistant Cryptococcus neoformans 18476 by checkerboard method in presence of flucytosine. The format is functional.
For assay [8], the system named is Cryptococcus neoformans. The assay can be described thus: Antifungal activity against flucytosine-resistant Cryptococcus neoformans 550 by checkerboard method in presence of flucytosine. The format is functional.
Assay [9] concerns Cryptococcus neoformans. Briefly: Antifungal activity against flucytosine-resistant Cryptococcus neoformans 99.1026 by Etest method in presence of flucytosine. The format is functional.
The subject of assay [10] is Cryptococcus neoformans. The assay can be described thus: Antifungal activity against flucytosine-resistant Cryptococcus neoformans 98.0673 by Etest method in presence of flucytosine. The format is functional.
Assay [11] relates to Cryptococcus neoformans. The assay can be described thus: Antifungal activity against flucytosine-resistant Cryptococcus neoformans 280 by checkerboard method. The format is functional.
Assay [12] has as its system Cryptococcus neoformans. The assay can be described thus: Antifungal activity against flucytosine-resistant Cryptococcus neoformans 276 by Etest method in presence of flucytosine. The format is functional.
Assay [13] concerns Cryptococcus neoformans. The assay can be described thus: Antifungal activity against flucytosine-resistant Cryptococcus neoformans 98.1121 at 0.125 ug/ml after 72 hrs by time-kill method. The format is functional. The essentials: (§1)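 Time-kill assay on flucytosine-resistant isolates. […] Viable counts were taken as log10 CFU per ml after 72 h of incubation.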
Assay [14] relates to Cryptococcus neoformans. Briefly: Antifungal activity against flucytosine-resistant Cryptococcus neoformans 98.1121 by Etest method in presence of flucytosine. The format is functional.
Assay [15] deals with Cryptococcus neoformans. Briefly: Antifungal activity against flucytosine-resistant Cryptococcus neoformans 98.0176 by Etest method in presence of flucytosine. The format is functional.
Assay [16] concerns Cryptococcus neoformans. Briefly: Antifungal activity against flucytosine-resistant Cryptococcus neoformans 98.0673 at 0.125 ug/ml after 72 hrs by time-kill method. The format is functional. The essentials:
(§2)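 Time-kill assay run as in the authors' earlier method. […] Read-out was log10 CFU/ml after 72 h incubation, compared with a drug-free control.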

Assay [17] relates to Cryptococcus neoformans. The assay can be described thus: Antifungal activity against flucytosine-resistant Cryptococcus neoformans 533 by checkerboard method in presence of flucytosine. The format is functional.
Assay [18] concerns Cryptococcus neoformans. The assay can be described thus: Antifungal activity against flucytosine-resistant Cryptococcus neoformans 533 at 0.125 ug/ml after 72 hrs by time-kill method. The format is functional. The essentials:
as §2

For assay [19], the system named is Cryptococcus neoformans. The assay can be described thus: Antifungal activity against flucytosine-resistant Cryptococcus neoformans 276 at 0.125 ug/ml after 72 hrs by time-kill method. The format is functional. The essentials: as §2
In assay [20] the test system is Cryptococcus neoformans. The assay can be described thus: Antifungal activity against flucytosine-resistant Cryptococcus neoformans 98.0176 at 0.125 ug/ml after 72 hrs by time-kill method. The format is functional. Put shortly:
as §2

For assay [21], the system named is Cryptococcus neoformans. The assay can be described thus: Antifungal activity against flucytosine-resistant Cryptococcus neoformans 98.0673 by checkerboard method. The format is functional.
Assay [22] relates to Cryptococcus neoformans. The assay can be described thus: Antifungal activity against flucytosine-resistant Cryptococcus neoformans 550 by Etest method in presence of flucytosine. The format is functional.
Assay [23] concerns Cryptococcus neoformans. The assay can be described thus: Antifungal activity against flucytosine-resistant Cryptococcus neoformans 98.0176 by checkerboard method in presence of flucytosine. The format is functional.
Assay [24] has as its system Cryptococcus neoformans. The assay can be described thus: Antifungal activity against flucytosine-resistant Cryptococcus neoformans 276 by checkerboard method in presence of flucytosine. The format is functional.
For assay [25], the system named is Cryptococcus neoformans. The assay can be described thus: Antifungal activity against flucytosine-resistant Cryptococcus neoformans 99.1026 at 0.125 ug/ml after 72 hrs by time-kill method. The format is functional. Put shortly:
as §1

The subject of assay [26] is Cryptococcus neoformans. The assay can be described thus: Antifungal activity against flucytosine-resistant Cryptococcus neoformans 280 at 0.125 ug/ml after 72 hrs by time-kill method. The format is functional. Put shortly:
as §2

The test system of assay [27] is Cryptococcus neoformans. Briefly: Antifungal activity against flucytosine-resistant Cryptococcus neoformans 99.1026 by checkerboard method in presence of flucytosine. The format is functional.
For assay [28], the system named is Cryptococcus neoformans. The assay can be described thus: Antifungal activity against flucytosine-resistant Cryptococcus neoformans 18476 at 0.125 ug/ml after 72 hrs by time-kill method. The format is functional. The essentials: as §2
The test system of assay [29] is Cryptococcus neoformans. The assay can be described thus: microbe, parasite or virus in culture.
Assay [30] deals with Cryptococcus neoformans. Briefly: Antifungal activity against flucytosine-resistant Cryptococcus neoformans 285 by checkerboard method. The format is functional.
In assay [31] the test system is Cryptococcus neoformans. Briefly: Antifungal activity against flucytosine-resistant Cryptococcus neoformans 98.1121 by checkerboard method. The format is functional.
Assay [32] concerns Cryptococcus neoformans. The assay can be described thus: Antifungal activity against flucytosine-resistant Cryptococcus neoformans 99.1026 by checkerboard method. The format is functional.
The test system of assay [33] is Cryptococcus neoformans. The assay can be described thus: Antifungal activity against flucytosine-resistant Cryptococcus neoformans 276 by checkerboard method. The format is functional.
The subject of assay [34] is Cryptococcus neoformans. Briefly: Antifungal activity against flucytosine-resistant Cryptococcus neoformans 98.0176 by checkerboard method. The format is functional.
For assay [35], the system named is Cryptococcus neoformans. Briefly: Antifungal activity against flucytosine-resistant Cryptococcus neoformans 550 by checkerboard method. The format is functional.
Assay [36] deals with Cryptococcus neoformans. The assay can be described thus: Antifungal activity against flucytosine-resistant Cryptococcus neoformans 533 by checkerboard method. The format is functional.

Two compounds from ChEMBL document CHEMBL1142133 (2007) can be followed below.

In brackets after ≈: the same amount, converted by molar mass.

Consider `C[C@@H]1[C@H](O)[C@@H](C)/C=C/C=C/C=C/C=C/C=C/C=C/C=C/[C@H](O[C@@H]2O[C@H](C)[C@@H](O)[C@H](N)[C@@H]2O)C[C@@H]2O[C@](O)(C[C@@H](O)C[C@@H](O)[C@H](O)CC[C@@H](O)C[C@@H](O)CC(=O)O[C@H]1C)C[C@H](O)[C@H]2C(=O)O` [AMPHOTERICIN B], for which the MIC with Cryptococcus neoformans [1] amounted to 0.094 µg/mL; in the assay on Cryptococcus neoformans [2] it was 0.094 µg/mL; in the assay with Cryptococcus neoformans [3] it was 0.095 µg/mL; in the assay with Cryptococcus neoformans [4] it was 0.094 µg/mL; with Cryptococcus neoformans [5] it was 0.25 µg/mL; with Cryptococcus neoformans [7], 0.12 µg/mL. Moreover, the MIC in the assay with Cryptococcus neoformans [8] was 0.06 µg/mL; with Cryptococcus neoformans [9], 0.094 µg/mL; in the assay on Cryptococcus neoformans [10] it was 0.094 µg/mL; in the assay on Cryptococcus neoformans [11], 1 µg/mL; in the assay on Cryptococcus neoformans [12] it was 0.094 µg/mL; in the assay with Cryptococcus neoformans [14], 0.094 µg/mL. Also, the MIC in the assay with Cryptococcus neoformans [15] came to 0.094 µg/mL; in the assay with Cryptococcus neoformans [17], 0.12 µg/mL; in the assay with Cryptococcus neoformans [21], 1 µg/mL; with Cryptococcus neoformans [22], 0.094 µg/mL; with Cryptococcus neoformans [23] it was 0.12 µg/mL; with Cryptococcus neoformans [24], 0.06 µg/mL. In addition, the MIC with Cryptococcus neoformans [27] was determined as 0.06 µg/mL; against Cryptococcus neoformans [29], 0.25 µg/mL (≈ 0.271 µM); in the assay on Cryptococcus neoformans [30], 1 µg/mL. Further, the log10CFU/ml is 7.2 in the assay with Cryptococcus neoformans [6]; 1.5 in the assay on Cryptococcus neoformans [13]; 7.2 in the assay with Cryptococcus neoformans [16]; 7.4 in the assay with Cryptococcus neoformans [18]; 7.3 in the assay with Cryptococcus neoformans [19]; 6.5 with Cryptococcus neoformans [20]. Besides, the figures for the log10CFU/ml with Cryptococcus neoformans [25], in the assay on Cryptococcus neoformans [26] and in the assay with Cryptococcus neoformans [28] were 5.2, 5.6 and 6.7, respectively.
On to `O=c1[nH]cc(F)c(=O)[nH]1` [FLUOROURACIL], for which the MIC was determined as 256 µg/mL in the assay on Cryptococcus neoformans [31]; 8 µg/mL in the assay on Cryptococcus neoformans [32]; 0.25 µg/mL with Cryptococcus neoformans [5]; 256 µg/mL in the assay with Cryptococcus neoformans [33]; 256 µg/mL in the assay on Cryptococcus neoformans [11]; 16 µg/mL in the assay on Cryptococcus neoformans [21]. Also, the MIC in the assay on Cryptococcus neoformans [34] was determined as 0.008 µg/mL; in the assay with Cryptococcus neoformans [35] it was 0.5 µg/mL; in the assay on Cryptococcus neoformans [30], 4 µg/mL; in the assay on Cryptococcus neoformans [36], 256 µg/mL.
